In the library only some 7.6% were active in any assay of this set; here they are far more common.
D1 allo mod – allosteric modulators of human D1 dopamine receptor; AID 641; B-score at 10 µM; 58,000 tested, 5.9% active; HEK293 D1, CRE-luciferase, dopamine EC30 potentiation; actives deviate in either direction; P21728;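 active means luminescence count or its row- and column-corrected plate score outside the 99.7% band of the plate's sample wells, on either side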
DAT uptake mod – modulates human dopamine transporter uptake under cocaine | Q01959 | LLC-PK1 hDAT cells, [14C]-dopamine uptake with cocaine IC80; actives deviate in either direction | B-score at 10 µM | 110,000 tested, 1.3% active | AID 449768;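 active means Z score or B-score, a plate-position-corrected score, falls beyond the plate's 99.7% confidence bounds, in either direction; inactive means both scores lie inside the 99.7% bounds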
Target sequence (Q01959 whole entry, looked up): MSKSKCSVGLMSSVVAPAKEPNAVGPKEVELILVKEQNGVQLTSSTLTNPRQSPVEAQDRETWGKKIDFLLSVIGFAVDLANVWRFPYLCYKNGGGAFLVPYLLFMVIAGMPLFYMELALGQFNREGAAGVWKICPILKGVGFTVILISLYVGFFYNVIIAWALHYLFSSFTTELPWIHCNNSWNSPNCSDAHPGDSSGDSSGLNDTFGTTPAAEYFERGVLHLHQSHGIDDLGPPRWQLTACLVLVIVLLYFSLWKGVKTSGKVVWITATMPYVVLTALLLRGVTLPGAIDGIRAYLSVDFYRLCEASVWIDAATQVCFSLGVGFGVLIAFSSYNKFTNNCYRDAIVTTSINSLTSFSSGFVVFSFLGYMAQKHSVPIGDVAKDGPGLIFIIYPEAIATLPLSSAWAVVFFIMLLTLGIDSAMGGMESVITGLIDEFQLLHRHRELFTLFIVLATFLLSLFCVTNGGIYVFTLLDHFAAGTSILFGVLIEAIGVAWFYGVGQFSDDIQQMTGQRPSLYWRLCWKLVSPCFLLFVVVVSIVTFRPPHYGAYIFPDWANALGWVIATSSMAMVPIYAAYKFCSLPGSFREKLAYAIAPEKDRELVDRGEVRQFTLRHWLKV
M1 ag – agonists of M1 muscarinic receptor; CHO-M1 cells, Fluo-4 calcium fluorescence, agonist mode; stronger effect = higher value; B-score at 10 µM; 64,000 tested, 3% active; AID 626;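 active means fluorescence rise, raw or as B-score row- and column-corrected plate score, outside the 99.7% band of its plate's samples, either direction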
HEK293 NFkB inh – inhibitors of the PMA/ionomycin-induced NF-kB reporter in HEK293 cells; HEK-293 NF-kB luciferase reporter, luminescence; inhibition, % at 3 µM; 62,000 tested, 0.21% active; AID 465;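 active means inhibition above the mean of all tested compounds plus 3 SD, cut at about 40% in these data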
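System – HEK-293 cells with stable firefly luciferase reporter driven by four HIV NF-kB elements · Doses – one dose, 3 µM · Schedule – 1 h compound pre-incubation, 16 h PMA/ionomycin at 37 °C · Technique – luminescence from luciferase substrate reagent · Measure – percent inhibition normalized per plate to DMSO and reference-inhibitor controls · Replicates – tested once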
M1 antag – blocks the rat M1 muscarinic receptor response to acetylcholine; B-score at 10 µM; P08482; 64,000 tested, 3.4% active; CHO-M1 cells, Fluo-4 calcium, ACh EC80 antagonist mode; stronger effect = lower value;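 active means calcium fluorescence response, raw or row-and-column corrected B-score, differing from the plate sample mean either way at a set confidence level, mostly lower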
Jurkat viability – reduces viability or proliferation of Jurkat cells; Jurkat E6.1 viability, ATP luminescence, 48 h; inhibition, % at 4 µM; 56,000 tested, 1.2% active; AID 463;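 active means inhibition above the mean inhibition of all tested compounds plus 3 SD, cut at about 28% in these data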
M1 antag confirm – confirmation of rat M1 muscarinic receptor antagonists; shares compounds with M1 antag; CHO-M1 cells, Fluo-4 calcium, ACh EC80 antagonism; stronger effect = lower value; calcium response (max-min fluorescence) at 10 µM; 1,700 tested, 43% active; AID 677;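 active means calcium response below the same-plate mean of wells given acetylcholine alone at its 80%-effect dose, minus 3 SD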
mGluR4 antag – mGluR4 (human) activity, M1 antagonist secondary assay. shares compounds with M1 antag. CHO-mGluR4 calcium flux, Fluo-4 fluorescence, glutamate EC80; stronger effect = lower value. fluorescence response (max-min) at 10 µM. 1,700 tested, 0.9% active;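 active means fluorescence response below the plate's average for near-maximal glutamate wells, less 3 SD of those wells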;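 further: raw unnormalized fluorescence span taken in the window right after glutamate addition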
D1 mod confirm – D1 receptor (human) allosteric modulation, confirmed | shares compounds with D1 allo mod | HEK293 D1 CRE-luciferase, dopamine EC30 potentiation; stronger effect = higher value | luminescence at 10 µM | 2,200 tested, 88% active | AID 642;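 active means luminescence in either of two replicates above the same-plate mean plus 3 SD of the low-dose dopamine control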
D1 no dopamine – activates D1 CRE-luciferase signal without dopamine present; shares compounds with D1 allo mod; HEK293 D1 CRE-luciferase, luminescence, no dopamine; stronger effect = higher value; luminescence at 10 µM; 1,900 tested, 0.8% active; in the data active means luminescence above about 3900
Isoprot counter – isoproterenol response counter-screen activity for D1 modulators; shares compounds with D1 allo mod; HEK293 D1 CRE-luciferase, isoproterenol EC30 counter-screen; calls only at 10 µM; 2,200 tested, 63% active; AID 647;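 active means luminescence in either replicate above plate mean of wells with a partly effective reference agonist dose plus 3 SD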;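 further: isoproterenol raises cAMP through native beta-adrenoceptor Gs so signal bypasses D1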
Large screens that a line does not name were inactive (follow-up assays come after a bar, where shown).

CN(C)CC#CCC(O)(c1ccccc1)C1CCCC1 (centres undefined)	none (no result: D1 allo mod, M1 ag, HEK293 NFkB inh, M1 antag, Jurkat viability)
CCC(=NCCC1=CCCCC1)c1c(O)[nH]c(=O)[nH]c1=O	D1 allo mod 5.42 | D1 mod confirm 16104 | D1 no dopamine inactive | Isoprot counter active
CC(=O)c1c(O)n(C)c(=S)n(-c2ccccc2)c1=O	D1 allo mod 3.1 | D1 mod confirm 10036 | D1 no dopamine inactive | Isoprot counter inactive
Fc1ccc(NC2=NCCS2)cc1Cl	D1 allo mod 4.06 | D1 mod confirm 11272 | D1 no dopamine inactive | Isoprot counter inactive
Cc1c(N=Cc2c(O)n(Cc3ccc(F)cc3)c(=O)[nH]c2=O)c(=O)n(-c2ccccc2)n1C	none (no result: D1 allo mod, M1 ag, HEK293 NFkB inh, M1 antag, Jurkat viability)
Cc1ccc(S(=O)(=O)NCC2CCC(C(=O)N3CCC4(CC3)OCCO4)CC2)cc1 (centres undefined)	none
O=c1c2ccccc2nc(-c2ccoc2)n1-c1ccccc1Cl	none (no result: D1 allo mod, M1 ag, HEK293 NFkB inh, M1 antag, Jurkat viability)
CN1C(=O)c2ccccc2Sc2ccc(C(=O)N3CCC4(CC3)OCCO4)cc21	D1 allo mod 9.58 (no result: DAT uptake mod, Jurkat viability) | D1 mod confirm inactive | Isoprot counter inactive
CCCCn1c(=O)c(C(=O)Nc2nc3ccccc3[nH]2)c(O)c2ccccc21	none (no result: DAT uptake mod)
CCC1(CC)C(=O)NC(=NCCc2c[nH]c3ccccc23)NC1=O	D1 allo mod 4.8 | D1 mod confirm 6976 | D1 no dopamine inactive | Isoprot counter inactive
O=C(CSc1ccccc1)N1CCC2(CC1)OCCO2	none
CCN(CC)CCCNC(=O)c1c(O)c2ccccc2n(Cc2ccccc2)c1=O	M1 antag -5.39 (no result: D1 allo mod, HEK293 NFkB inh, Jurkat viability) | M1 antag confirm 393 | mGluR4 antag inactive
COc1cccc(CNC2CN3CCC2CC3)c1OC (centres undefined)	M1 antag -5.14 | M1 antag confirm 392 | mGluR4 antag inactive
COC(=O)C1=C(c2cc3ccccc3o2)C[C@@H]2CC[C@H]1N2C(=O)N1CCCCC1	none (no result: D1 allo mod, M1 ag, HEK293 NFkB inh, M1 antag, Jurkat viability)
Cc1ccc(C(c2nnnn2Cc2ccccc2)N2CC=C(c3ccc(F)cc3)CC2)cc1 (centres undefined)	none (no result: D1 allo mod, M1 ag, HEK293 NFkB inh, M1 antag, Jurkat viability)
CN(C)P(=O)(C(Cl)=C(N1CCCCC1)N1CCCCC1)N(C)C	none
COC(=O)C1=C(c2ccc(S(C)(=O)=O)cc2)C[C@@H]2CC[C@H]1N2C(=O)NCC1CC1	none (no result: D1 allo mod, M1 ag, HEK293 NFkB inh, M1 antag, Jurkat viability)
Cc1c(N=Cc2c(O)n(CCc3ccccc3)c(=O)[nH]c2=O)c(=O)n(-c2ccccc2)n1C	M1 antag -4.06 (no result: HEK293 NFkB inh, Jurkat viability) | M1 antag confirm 243 | mGluR4 antag inactive
CC(C)C[C@H]1C(=O)N2CCCC2[C@]2(O)O[C@](NC(=O)[C@@H]3C=C4c5cccc6[nH]cc(c56)CC4N(C)C3)(C(C)C)C(=O)N12 (some centres undefined)	none (no result: D1 allo mod, M1 ag, HEK293 NFkB inh, M1 antag, Jurkat viability)
O=c1[nH]c(=O)n(Cc2ccccc2)c(O)c1C=NCCCO	none
CCN1CCC(O)(c2ccccc2)C(C(=O)c2ccccc2)C1 (centres undefined)	none (no result: D1 allo mod, M1 ag, HEK293 NFkB inh, M1 antag, Jurkat viability)
CCC(=NC1CC1)c1c(O)n(C2CCCCC2)c(=O)[nH]c1=O	D1 allo mod 16.8 | D1 mod confirm 12336 | D1 no dopamine inactive | Isoprot counter active
CN(C)c1ccc(CN2CC=C(c3ccc(F)cc3)CC2)cc1	M1 antag -5.74 | M1 antag confirm 469 | mGluR4 antag inactive
COC(=O)C1=C(c2cc3ccccc3s2)C[C@@H]2CC[C@H]1N2C(=O)NCc1ccco1	none (no result: D1 allo mod, M1 ag, HEK293 NFkB inh, M1 antag, Jurkat viability)
O=C1CN=C(c2ccccc2)c2oc3ccc(Br)cc3c2N1	D1 allo mod 7.4 | D1 mod confirm 15276 | Isoprot counter active
COc1cc2c(cc1OC)C13CCN4CC5=CCOC6CC(=O)N2C1C6C5CC43 (centres undefined) (tested in a mixture with another compound)	none (no result: D1 allo mod, M1 ag, HEK293 NFkB inh, M1 antag, Jurkat viability)
COc1ccccc1NC1=NCCS1	none (no result: D1 allo mod, M1 ag, HEK293 NFkB inh, M1 antag, Jurkat viability)
NCCc1c[nH]c2ccccc12	none (no result: D1 allo mod, M1 ag, HEK293 NFkB inh, M1 antag, Jurkat viability)
CC12CCCCC1=[N+]([O-])CN2O (centres undefined)	none
O=C(N[C@H]1CP(=O)(Oc2ccccc2)O[C@H](COCc2ccccc2)[C@H]1O)C(Cl)(Cl)Cl (some centres undefined)	none (no result: D1 allo mod, M1 ag, HEK293 NFkB inh, M1 antag, Jurkat viability)
COC(=O)c1c(C)[nH]c(C(=O)C(Cc2ccccc2)N(C)C)c1C (centres undefined)	D1 allo mod 9.72 | D1 mod confirm inactive | D1 no dopamine inactive | Isoprot counter inactive
c1ccc(C(OCCN2CCNCC2)c2ccccc2)cc1	M1 antag -14.3 | M1 antag confirm 148 | mGluR4 antag inactive
O=c1c2ccccc2[nH]c(=S)n1-c1ccc2c(c1)OCO2	none (no result: DAT uptake mod)
CCOC(=O)/C(CCCN(CC)CC)=N\O	M1 antag -2.94 | M1 antag confirm 251 | mGluR4 antag inactive
CN(C)CCc1nc2ccccc2c(=O)n1-c1ccccc1	M1 antag -6.25 | M1 antag confirm inactive | mGluR4 antag inactive
CC(=O)c1cccc(NC2=NCC(C)S2)c1 (centres undefined)	D1 allo mod 5.63 | D1 mod confirm 8688 | D1 no dopamine inactive | Isoprot counter active
CC(C)[C@@]1(NC(=O)[C@@H]2C=C3c4cccc5[nH]cc(c45)C[C@H]3N(C)C2)O[C@@]2(O)[C@@H]3CCCN3C(=O)[C@H](Cc3ccccc3)N2C1=O	D1 allo mod 33.9, M1 ag 60.2 (no result: DAT uptake mod, HEK293 NFkB inh, Jurkat viability) | D1 mod confirm 18320 | D1 no dopamine 19392 | Isoprot counter active
OC(Cc1ccccc1)(c1ccccc1)C1CN2CCC1CC2 (centres undefined)	M1 antag -7.21 (no result: HEK293 NFkB inh, Jurkat viability) | M1 antag confirm 54.7 | mGluR4 antag inactive
Cc1ccc(C)c(CN2CCC(n3nnc4cc(F)ccc43)CC2)c1	none
Cc1ccc2nc(N3CCC(C(=O)N4CCC5(CC4)OCCO5)CC3)sc2c1	M1 antag -0.997 (no result: D1 allo mod) | M1 antag confirm 471 | mGluR4 antag inactive
CCCCn1c(=O)c(C(=O)Nc2cnccn2)c(O)c2ccccc21	D1 allo mod 6.77 | D1 mod confirm 8352 | D1 no dopamine inactive | Isoprot counter inactive
Cc1[nH]c2c(Cl)cccc2c1CCN	M1 antag -2.84 | M1 antag confirm inactive | mGluR4 antag inactive

Screening data (PubChem)
